Measurements from ChEMBL document CHEMBL1134346, “Labeling and evaluation of N-[11C]methylated quinoline-2-carboxamides as potential radioligands for visualization of peripheral benzodiazepine receptors” (J Med Chem, 2001).

Organism: Rattus norvegicus
Assay: Tissue (spleen) distribution in Albino male CD rats after 5 minutes expressed as percent of injected dose per gram of organ.
Format: ADME, organism-based
Settings: in vivo
Procedure, shortened: (§1)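 Male albino CD rats (225-250 g) received the 11C-labelled radioligand in saline by tail-vein injection. Three rats per time point were decapitated under light ether anaesthesia at 5, 15, 30, 60 or 90 min. Blood was collected heparinized and plasma separated by centrifugation. The pituitary was dissected from the brain. Lung, liver (three-lobe pieces) and right deltoid muscle were sampled, washed in cold saline, gamma-counted and weighed. Results are %I.D./g.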

Structure (SMILES)	I.D./g
CCC(C)N(C)C(=O)c1nc2ccccc2c(-c2ccccc2F)c1C (stereo not given)	0.34%

Organism: Rattus norvegicus
Assay: Tissue (testicle) distribution in Albino male CD rats after 15 minutes expressed as percent of injected dose per gram of organ.
Format: ADME, organism-based
Settings: in vivo, 0.25 h
Procedure, shortened: as §1

Structure (SMILES)	I.D./g
CCC(C)N(C)C(=O)c1nc2ccccc2c(-c2ccccc2F)c1C (stereo not given)	0.09%

Organism: Rattus norvegicus
Assay: Tissue (testicle) distribution in Albino male CD rats after 60 minutes expressed as percent of injected dose per gram of organ.
Format: ADME, organism-based
Settings: in vivo, 1 h
Procedure, shortened: as §1

Structure (SMILES)	I.D./g
CCC(C)N(C)C(=O)c1nc2ccccc2c(-c2ccccc2F)c1C (stereo not given)	0.09%

Organism: Rattus norvegicus
Assay: Tissue (testicle) distribution in Albino male CD rats after 90 minutes expressed as percent of injected dose per gram of organ.
Format: ADME, organism-based
Settings: in vivo, 1.5 h

Structure (SMILES)	I.D./g
CCC(C)N(C)C(=O)c1nc2ccccc2c(-c2ccccc2F)c1C (stereo not given)	0.08%

Organism: Rattus norvegicus
Assay: Tissue (kidney) distribution in Albino male CD rats after 30 minutes expressed as percent of injected dose per gram of organ.
Format: ADME, organism-based
Settings: in vivo, 0.5 h
Procedure, shortened: (§2)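 Radioligand given in saline into tail vein of male albino CD rats (225-250 g); 100-200 µCi per animal, 1-2 Ci/µmol at injection depending on radioligand. Three rats per time point were decapitated under light ether anaesthesia. Blood, plasma, brain regions and washed organs were weighed and gamma-counted. Uptake is %I.D./g tissue, mean ± SD.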

Structure (SMILES)	I.D./g
CCC(C)N(C)C(=O)c1nc2ccccc2c(-c2ccccc2F)c1C (stereo not given)	0.55%

Organism: Rattus norvegicus
Assay: Tissue (kidney) distribution in Albino male CD rats after 90 minutes expressed as percent of injected dose per gram of organ.
Format: ADME, organism-based
Settings: in vivo, 1.5 h
Procedure, shortened: as §2

Structure (SMILES)	I.D./g
CCC(C)N(C)C(=O)c1nc2ccccc2c(-c2ccccc2F)c1C (stereo not given)	0.46%

Organism: Rattus norvegicus
Assay: Tissue (liver) distribution in Albino male CD rats after 30 minutes expressed as percent of injected dose per gram of organ.
Format: ADME, organism-based
Settings: in vivo, 0.5 h
Procedure, shortened: as §1

Structure (SMILES)	I.D./g
CCC(C)N(C)C(=O)c1nc2ccccc2c(-c2ccccc2F)c1C (stereo not given)	0.55%

Organism: Rattus norvegicus
Assay: Tissue (liver) distribution in Albino male CD rats after 5 minutes expressed as percent of injected dose per gram of organ.
Format: ADME, organism-based
Settings: in vivo
Procedure, shortened: as §1

Structure (SMILES)	I.D./g
CCC(C)N(C)C(=O)c1nc2ccccc2c(-c2ccccc2F)c1C (stereo not given)	0.41%

Organism: Rattus norvegicus
Assay: Tissue (liver) distribution in Albino male CD rats after 90 minutes expressed as percent of injected dose per gram of organ.
Format: ADME, organism-based
Settings: in vivo, 1.5 h
Procedure, shortened: as §1

Structure (SMILES)	I.D./g
CCC(C)N(C)C(=O)c1nc2ccccc2c(-c2ccccc2F)c1C (stereo not given)	0.39%

Organism: Rattus norvegicus
Assay: Tissue (lung) concentration of radioactivity at 30 min post-injection into Albino male CD rats with vehicle.
Format: ADME, organism-based
Settings: in vivo, 0.5 h
Procedure, shortened: (§3)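 Blocking study in male albino CD rats, five per group. Immediately before the 11C radioligand (in saline, i.v. tail vein), rats received 30 µL tail-vein PK 11195 (5 mg/kg; 1.4-1.6 mg) in DMSO:EtOH 1:1, or vehicle. Rats were decapitated at 30 min. Tissues were dissected, washed, gamma-counted and weighed as in the biodistribution study. Results are %I.D./g.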

Structure (SMILES)	I.D./g
CCC(C)N(C)C(=O)c1nc2ccccc2c(-c2ccccc2F)c1C (stereo not given)	0.56%

Organism: Rattus norvegicus
Assay: Tissue (lung) distribution in Albino male CD rats after 60 minutes expressed as percent of injected dose per gram of organ.
Format: ADME, organism-based
Settings: in vivo, 1 h
Procedure, shortened: as §1

Structure (SMILES)	I.D./g
CCC(C)N(C)C(=O)c1nc2ccccc2c(-c2ccccc2F)c1C (stereo not given)	1.77%

Organism: Rattus norvegicus
Assay: Tissue (lung) distribution in Albino male CD rats after 90 minutes expressed as percent of injected dose per gram of organ.
Format: ADME, organism-based
Settings: in vivo, 1.5 h
Procedure, shortened: as §1

Structure (SMILES)	I.D./g
CCC(C)N(C)C(=O)c1nc2ccccc2c(-c2ccccc2F)c1C (stereo not given)	1.55%

Organism: Rattus norvegicus
Assay: Tissue (blood) distribution in Albino male CD rats after 30 minutes expressed as percent of injected dose per gram of organ.
Format: ADME, organism-based
Settings: in vivo, 0.5 h
Procedure, shortened: as §2

Structure (SMILES)	I.D./g
CCC(C)N(C)C(=O)c1nc2ccccc2c(-c2ccccc2F)c1C (stereo not given)	0.11%

Organism: Rattus norvegicus
Assay: Tissue (adrenal gland) distribution in Albino male CD rats after 30 minutes expressed as percent of injected dose per gram of organ.
Format: ADME, organism-based
Settings: in vivo, 0.5 h
Procedure, shortened: as §2

Structure (SMILES)	I.D./g
CCC(C)N(C)C(=O)c1nc2ccccc2c(-c2ccccc2F)c1C (stereo not given)	2.78%

Organism: Rattus norvegicus
Assay: Tissue (adrenal gland) distribution in Albino male CD rats after 60 minutes expressed as percent of injected dose per gram of organ.
Format: ADME, organism-based
Settings: in vivo, 1 h
Procedure, shortened: as §2

Structure (SMILES)	I.D./g
CCC(C)N(C)C(=O)c1nc2ccccc2c(-c2ccccc2F)c1C (stereo not given)	2.85%

Organism: Rattus norvegicus
Assay: Tissue (spleen) distribution in Albino male CD rats after 15 minutes expressed as percent of injected dose per gram of organ.
Format: ADME, organism-based
Settings: in vivo, 0.25 h

Structure (SMILES)	I.D./g
CCC(C)N(C)C(=O)c1nc2ccccc2c(-c2ccccc2F)c1C (stereo not given)	0.75%

Organism: Rattus norvegicus
Assay: Tissue (spleen) distribution in Albino male CD rats after 30 minutes expressed as percent of injected dose per gram of organ.
Format: ADME, organism-based
Settings: in vivo, 0.5 h
Procedure, shortened: as §1

Structure (SMILES)	I.D./g
CCC(C)N(C)C(=O)c1nc2ccccc2c(-c2ccccc2F)c1C (stereo not given)	0.77%

Organism: Rattus norvegicus
Assay: Tissue (muscle) concentration of radioactivity at 30 min post-injection into Albino male CD rats with vehicle.
Format: ADME, organism-based
Settings: in vivo, 0.5 h
Procedure, shortened: as §3

Structure (SMILES)	I.D./g
CCC(C)N(C)C(=O)c1nc2ccccc2c(-c2ccccc2F)c1C (stereo not given)	0.05%

Organism: Rattus norvegicus
Assay: Tissue (muscle) distribution in Albino male CD rats after 5 minutes expressed as percent of injected dose per gram of organ.
Format: ADME, organism-based
Settings: in vivo
Procedure, shortened: as §1

Structure (SMILES)	I.D./g
CCC(C)N(C)C(=O)c1nc2ccccc2c(-c2ccccc2F)c1C (stereo not given)	0.06%

Organism: Rattus norvegicus
Assay: Tissue (cortex) distribution in Albino male CD rats after 15 minutes expressed as percent of injected dose per gram of organ.
Format: ADME, organism-based
Settings: in vivo, 0.25 h
Procedure, shortened: as §2

Structure (SMILES)	I.D./g
CCC(C)N(C)C(=O)c1nc2ccccc2c(-c2ccccc2F)c1C (stereo not given)	0.11%
